ChEMBL document CHEMBL1141864, “Structure-activity relationships in 1,4-benzodioxan-related compounds. 8.(1) {2-[2-(4-chlorobenzyloxy)phenoxy]ethyl}-[2-(2,6-dimethoxyphenoxy)ethyl]amine (clopenphendioxan) as a tool to highlight the involvement of alpha1D- and alpha1B-adrenoreceptor subtypes in the regulation of human PC-3 …” (J Med Chem, 2005)

Columns and labels:
[1] = molecular target: T1, Alpha-1A adrenergic receptor (Homo sapiens, UniProt P35348); assay: Displacement of [3H]prazosin from cloned human ADRA1A expressed in CHO cells; assay type: cell-based
T1 sequence (P35348 whole entry): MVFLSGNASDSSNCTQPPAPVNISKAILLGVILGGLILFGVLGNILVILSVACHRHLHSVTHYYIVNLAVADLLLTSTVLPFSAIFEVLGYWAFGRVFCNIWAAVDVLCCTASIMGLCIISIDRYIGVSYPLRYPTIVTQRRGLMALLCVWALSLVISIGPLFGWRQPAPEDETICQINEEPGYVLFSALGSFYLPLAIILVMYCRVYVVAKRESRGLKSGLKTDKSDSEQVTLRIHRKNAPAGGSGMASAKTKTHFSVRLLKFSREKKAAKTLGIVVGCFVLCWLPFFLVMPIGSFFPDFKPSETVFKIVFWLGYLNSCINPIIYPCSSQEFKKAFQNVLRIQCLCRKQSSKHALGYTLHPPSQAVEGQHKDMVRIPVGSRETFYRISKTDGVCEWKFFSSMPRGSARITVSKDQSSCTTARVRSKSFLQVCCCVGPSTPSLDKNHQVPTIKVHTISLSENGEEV

[2] = molecular target: T2, 5-hydroxytryptamine receptor 1A (Homo sapiens, UniProt P08908); assay: Displacement of [3H]8-hydroxy-2-(di-n-propylamino)tetralin from cloned human 5HT1A receptor expressed in HeLa cells; assay type: cell-based
T2 sequence (P08908 whole entry): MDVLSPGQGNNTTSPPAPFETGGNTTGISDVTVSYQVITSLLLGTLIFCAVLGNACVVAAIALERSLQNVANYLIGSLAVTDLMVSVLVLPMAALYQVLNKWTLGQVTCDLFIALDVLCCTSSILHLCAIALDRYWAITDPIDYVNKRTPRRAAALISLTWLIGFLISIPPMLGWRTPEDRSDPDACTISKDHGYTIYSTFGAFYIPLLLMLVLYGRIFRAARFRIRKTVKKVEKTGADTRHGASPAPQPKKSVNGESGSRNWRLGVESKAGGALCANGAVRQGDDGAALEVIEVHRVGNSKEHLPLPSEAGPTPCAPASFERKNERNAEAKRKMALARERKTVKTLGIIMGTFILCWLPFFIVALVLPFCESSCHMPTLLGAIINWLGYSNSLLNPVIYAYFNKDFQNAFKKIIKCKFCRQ
How it was run: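 Radioligand binding on cloned human receptors, with [3H]prazosin for α1 subtypes (CHO cells) and [3H]8-OH-DPAT for 5-HT1A (HeLa cells); each experiment in triplicate, Ki from two to three experiments agreeing within ±20%, reported as pKi.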

[3] = molecular target: T3, Alpha-1B adrenergic receptor (Rattus norvegicus) (UniProt P15823); assay: ADRA1B blocking activity assessed by antagonism of (-)-phenylephrine induced contractions on isolated rat spleen; assay type: functional, tissue-based
T3 sequence (whole entry): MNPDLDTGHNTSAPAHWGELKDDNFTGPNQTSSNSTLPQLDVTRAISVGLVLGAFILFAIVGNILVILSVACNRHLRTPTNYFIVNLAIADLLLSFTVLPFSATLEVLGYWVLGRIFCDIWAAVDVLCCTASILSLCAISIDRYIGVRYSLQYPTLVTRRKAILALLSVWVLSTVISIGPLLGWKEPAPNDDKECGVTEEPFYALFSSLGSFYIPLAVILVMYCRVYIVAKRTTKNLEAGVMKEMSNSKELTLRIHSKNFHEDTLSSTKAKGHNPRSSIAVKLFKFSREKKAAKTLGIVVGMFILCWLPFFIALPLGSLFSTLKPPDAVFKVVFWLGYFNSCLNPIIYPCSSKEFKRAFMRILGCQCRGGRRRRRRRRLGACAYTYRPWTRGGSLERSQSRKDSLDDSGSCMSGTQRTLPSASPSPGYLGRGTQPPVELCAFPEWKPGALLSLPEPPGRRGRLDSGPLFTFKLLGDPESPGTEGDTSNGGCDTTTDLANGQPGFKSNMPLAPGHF
How it was run: (§1)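 Isolated rat tissue: each antagonist concentration tested four times over 0.01–1 μM; pK_B calculated by van Rossum method from shifts of (-)-noradrenaline contraction curves (vas deferens, α1A; thoracic aorta, α1D) or (-)-phenylephrine contraction curves (spleen, α1B).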

[4] = molecular target: T4, Alpha-1D adrenergic receptor (Rattus norvegicus) (UniProt P23944); assay: ADRA1D blocking activity assessed by antagonism of (-)-NE induced contractions on isolated rat thoracic aorta; assay type: functional, tissue-based; how it was run: as §1
T4 sequence (whole entry): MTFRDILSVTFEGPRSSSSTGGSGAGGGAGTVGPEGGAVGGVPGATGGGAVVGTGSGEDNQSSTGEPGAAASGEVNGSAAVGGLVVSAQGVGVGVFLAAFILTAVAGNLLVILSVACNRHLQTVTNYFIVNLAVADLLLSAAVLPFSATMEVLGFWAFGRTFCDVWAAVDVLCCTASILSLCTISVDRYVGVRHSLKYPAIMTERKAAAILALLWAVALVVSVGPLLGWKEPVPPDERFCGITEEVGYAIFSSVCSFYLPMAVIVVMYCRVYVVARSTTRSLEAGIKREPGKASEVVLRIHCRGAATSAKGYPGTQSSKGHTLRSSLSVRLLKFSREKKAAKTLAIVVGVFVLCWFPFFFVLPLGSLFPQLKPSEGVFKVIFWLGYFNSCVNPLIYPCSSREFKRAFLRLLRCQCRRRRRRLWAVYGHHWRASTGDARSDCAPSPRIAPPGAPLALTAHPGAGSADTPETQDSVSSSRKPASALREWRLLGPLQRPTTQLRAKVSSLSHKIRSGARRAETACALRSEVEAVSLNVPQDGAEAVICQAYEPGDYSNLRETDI

[5] = tested on: PC-3; assay: Cytotoxic activity on human PC3 prostate cancer cells by SRB assay; assay type: functional; details: for GI50 / LC50 (50% lethal concentration) / TGI: Homo sapiens, PC-3
How it was run: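 NCI-protocol SRB assay on PC-3 cells grown in DMEM/10% FBS/2 mM glutamine. Seeded 24 h, then compounds in medium for 48 h at 37 °C, 5% CO2, in quadruplicate. A time-zero plate was read. Cells TCA-fixed, stained with 0.4% SRB, absorbance at 520 nm. GI50, TGI and LC50 interpolated from % growth versus log concentration.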

Row | Structure (SMILES) | Ki [1] [µM] | Ki [2] [µM] | pKb [3] | pKb [4] | GI50 [5] [µM] | LC50 (50% lethal concentration) [5] [µM] | TGI [5] [µM] | Activity [5] [%]
1 | COc1cccc(OC)c1OCCNCCOc1ccccc1OCc1ccc(Cl)cc1 [CLOPENPHENDIOXAN] | 0.000251 | 0.0155 | 8.06 | 9.11 | 2.4 | 52.5 | 14.5 | –
2 | COc1cccc(OC)c1OCCNCCOc1ccccc1OCc1ccccc1 | 0.000468 | 0.0117 | 8.3 | 9.37 | 26.9 | 193 | 76.9 | –
3 | COc1ccccc1COc1ccccc1OCCNCCOc1c(OC)cccc1OC | 0.002 | 0.0234 | 8.13 | 8.86 | 8.9 | 100 | 30.2 | –
4 | COc1cccc(COc2ccccc2OCCNCCOc2c(OC)cccc2OC)c1 | 0.002 | 0.0309 | 8.31 | 9.12 | 2.5 | 61.7 | 15.1 | –
5 | COc1cccc(OC)c1OCCNCCOc1ccccc1OCc1ccc([N+](=O)[O-])cc1 | 0.00126 | 0.0117 | 9.02 | 9.41 | 12 | – | 43.6 | <50
6 | COc1cccc(OC)c1OCCNCCOc1ccccc1OCc1cccc(C)c1 | 0.000398 | 0.0182 | 8.2 | 8.85 | 12 | 87.1 | 32.3 | –
7 | COc1ccc(COc2ccccc2OCCNCCOc2c(OC)cccc2OC)cc1 | 0.002 | 0.0174 | 9.51 | 9.21 | 8.5 | – | 34.7 | <50
8 | COc1cccc(OC)c1OCCNCCOc1ccccc1OCc1cccc(Cl)c1 | 0.000251 | 0.00661 | 7.93 | 8.72 | 5.9 | 58.9 | 20.4 | –
9 | COc1cccc(OC)c1OCCNCCOc1ccccc1OCc1ccccc1[N+](=O)[O-] | 0.00794 | 0.024 | 8.56 | 8.95 | 13.2 | 95.5 | 34.7 | –
10 | COc1cccc(OC)c1OCCNCCOc1ccccc1OCc1ccccc1Cl | 0.00141 | 0.00479 | 7.52 | 8.59 | 5.4 | 58.9 | 17.8 | –
11 | COc1cccc(OC)c1OCCNCCOc1ccccc1OCc1ccc(C)cc1 | 0.002 | 0.0224 | 8.43 | 9.12 | 7.8 | 61.7 | 27.5 | –
12 | COc1cccc(OC)c1OCCNCCOc1ccccc1OCc1ccccc1C | 0.00158 | 0.0112 | 7.67 | 8.64 | 11.5 | – | 33.9 | <50
13 | COc1cccc(OC)c1OCCNCCOc1ccccc1OCc1cccc([N+](=O)[O-])c1 | 0.000316 | 0.0209 | 8.74 | 9.28 | 13.2 | – | 38.9 | <50
